# In ChEMBL document CHEMBL4316593 (Eur J Med Chem, 2019):
# Activity calls are given as the source filed them. No cut-off for these calls is given here.
# Columns and labels:
# MEF = test: Cytotoxicity against MEF assessed as cell death at 100 uM measured after 48 hrs by trypan blue dye-based cell counting analysis; settings: mouse
# U-87 MG [1] = test: Cell cycle arrest in human U87 cells assessed as change in CDK4 gene expression at cytotoxic IC50 measured after 48 hrs […] relative to control; assay type: functional, U-87MG ATCC
# How it was run: (§1)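 U87 expression profiling. Cells incubated 48hrs at 37°C, 5% CO₂ with the IC₅₀ concentration, alongside a cisplatin and an untreated control, in triplicate. RNA was isolated by one common protocol and profiled. DEGs were called with DESeq2 (q < 0.05, fold change > 1.5) and expressed as fold change versus untreated.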
# U-87 MG [2] = test: Induction of DNA damage in human U87 cells assessed as change in BRIP1 gene expression at cytotoxic IC50 measured after 48 hrs […] relative to control; assay type: functional, U-87MG ATCC; how it was run: as §1
# [3] = Inhibition of RTK/PI3K/AKT/mTOR signaling in human U87 cells assessed as up regulation of QSOX2 gene expression at cytotoxic IC50 measured after 48 hrs relative to control; assay type: cell-based; settings: U-87MG ATCC
# How it was run: (§2)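 Cells were exposed for 48hrs at 37°C in humidified 5% CO₂ to the compound at its previously determined IC₅₀, with Cisplatin at its IC₅₀ and an untreated negative control alongside. Each condition was run in triplicate. RNA was isolated from all samples by the same protocol. Genes were called differentially expressed by DESeq2 at q-value < 0.05 and fold change > 1.5.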
# [4] = Inhibition of RTK/PI3K/AKT/mTOR signaling in human U87 cells assessed as down regulation of KIF1BP gene expression at cytotoxic IC50 measured after 48 hrs relative to control; assay type: cell-based; settings: U-87MG ATCC
# How it was run: (§3)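 U87 cells grown in MEM with 10% FBS at 37°C, 5% CO2. Cells exposed to IC50 of test compound for 48 hrs, alongside untreated and cisplatin controls, each condition in triplicate. RNA isolated and profiled; differential expression called with DESeq2 (q-value < 0.05, fold change > 1.5), fold change versus untreated.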
# [5] = Inhibition of RTK/PI3K/AKT/mTOR signaling in human U87 cells assessed as up regulation of regulator of chromosome condensation 2 gene expression at cytotoxic IC50 measured after 48 hrs relative to control; assay type: cell-based; settings: U-87MG ATCC
# [6] = Inhibition of RTK/PI3K/AKT/mTOR signaling in human U87 cells assessed as down regulation of BRMS1 gene expression at cytotoxic IC50 measured after 48 hrs relative to control; assay type: cell-based; settings: U-87MG ATCC; how it was run: as §3
# [7] = Inhibition of RTK/PI3K/AKT/mTOR signaling in human U87 cells assessed as up regulation of lecithin retinol acyltransferase (phosphatidylcholine-retinol O-acyltransferase) gene expression at cytotoxic IC50 measured after 48 hrs relative to control; assay type: cell-based; settings: U-87MG ATCC
# [8] = Inhibition of RTK/PI3K/AKT/mTOR signaling in human U87 cells assessed as up regulation of melanoma inhibitory activity 2 gene expression at cytotoxic IC50 measured after 48 hrs relative to control; assay type: cell-based; settings: U-87MG ATCC
# U-87 MG [9] = test: Induction of DNA damage in human U87 cells assessed as change in FANCI gene expression at cytotoxic IC50 measured after 48 hrs […] relative to control; assay type: functional, U-87MG ATCC; how it was run: as §1
# LN-229 [10] = test: Cytotoxicity against human LN229 cells assessed as reduction in cell proliferation measured after 48 hrs by trypan blue dye-based cell counting analysis; settings: LN-229, 48 h
# [11] = Inhibition of RTK/PI3K/AKT/mTOR signaling in human U87 cells assessed as up regulation of macrophage stimulating 1 receptor gene expression at cytotoxic IC50 measured after 48 hrs relative to control; assay type: cell-based
# U-87 MG [12] = test: Induction of apoptosis in human U87 cells assessed as apoptotic cells at cytotoxic IC50 measured after 48 hrs by Annexin V-FITC/propidium iodide staining based flow cytometry (reference value: 22.4%); assay type: functional, U-87MG ATCC
# [13] = Inhibition of RTK/PI3K/AKT/mTOR signaling in human U87 cells assessed as down regulation of CMTM3 gene expression at cytotoxic IC50 measured after 48 hrs relative to control; assay type: cell-based; settings: U-87MG ATCC; how it was run: as §3
# U-87 MG [14] = test: Induction of apoptosis in human U87 cells assessed as change in TUBA4A gene expression at cytotoxic IC50 measured after 48 hrs by […] relative to control; assay type: functional, U-87MG ATCC; how it was run: as §3
# U-87 MG [15] = test: Cytotoxicity against human U87 cells assessed as reduction in cell proliferation by phase contrast microscopic analysis; assay type: functional, cell-based; settings: U-87MG ATCC
# U-87 MG [16] = test: Induction of apoptosis in human U87 cells assessed as change in CAPN1 gene expression at cytotoxic IC50 measured after 48 hrs […] relative to control; assay type: functional, U-87MG ATCC; how it was run: as §3
# [17] = Inhibition of RTK/PI3K/AKT/mTOR signaling in human U87 cells assessed as down regulation of TAF13 gene expression at cytotoxic IC50 measured after 48 hrs relative to control; assay type: cell-based; settings: U-87MG ATCC; how it was run: as §2
# U-87 MG [18] = test: Induction of DNA damage in human U87 cells assessed as change in BRCA1 gene expression at cytotoxic IC50 measured after 48 hrs […] relative to control; assay type: functional, U-87MG ATCC; how it was run: as §1
# [19] = Inhibition of RTK/PI3K/AKT/mTOR signaling in human U87 cells assessed as up regulation of ral guanine nucleotide dissociation stimulator gene expression at cytotoxic IC50 measured after 48 hrs relative to control; assay type: cell-based; settings: U-87MG ATCC
# U-87 MG [20] = test: Induction of apoptosis in human U87 cells assessed as change in BCL2L1 gene expression at cytotoxic IC50 measured after 48 hrs […] relative to control; assay type: functional, U-87MG ATCC; how it was run: as §3
# LN-229 [21] = test: Cell cycle arrest in human LN229 cells assessed as accumulation at G1/S-phase at cytotoxic IC50 measured after 48 hrs by propidium iodide staining based fluorescence cell imaging analysis; assay type: functional
# How it was run: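 Cell cycle by PI staining. Cells seeded at 1×10^6 and grown overnight at 37°C, 5% CO₂, then exposed for 48hrs at their IC₅₀ concentration, with DMSO and cisplatin controls. Cells were trypsinized, washed in cold PBS and fixed in 70% ethanol at 4°C for 30 min. They were stained with PI in Triton X-100/RNase for 15 min at 37°C and imaged by fluorescence microscopy. Reported as mean ± S.E.M of triplicates.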
# U-87 MG [22] = test: Induction of DNA damage in human U87 cells assessed as change in PEA15 gene expression at cytotoxic IC50 measured after 48 hrs […] relative to control; assay type: functional, U-87MG ATCC; how it was run: as §1
# U-87 MG [23] = test: Induction of DNA damage in human U87 cells assessed as change in SFN gene expression at cytotoxic IC50 measured after 48 hrs […] relative to control; assay type: functional, U-87MG ATCC; how it was run: as §3
# U-87 MG [24] = test: Induction of apoptosis in human U87 cells assessed as change in ITPR1 gene expression at cytotoxic IC50 measured after 48 hrs […] relative to control; assay type: functional, U-87MG ATCC; how it was run: as §3
# U-87 MG [25] = test: Induction of apoptosis in human U87 cells assessed as change in ERN1 gene expression at cytotoxic IC50 measured after 48 hrs […] relative to control; assay type: functional, U-87MG ATCC; how it was run: as §3
# U-87 MG [26] = test: Induction of apoptosis in human U87 cells assessed as change in PIDD1 gene expression at cytotoxic IC50 measured after 48 hrs […] relative to control; assay type: functional, U-87MG ATCC; how it was run: as §3
compound,measurement,setting,value
CC(=O)C(=NNc1ccccc1C#N)C(C)=O,Activity,MEF,< 20%
same,fold change (FC),U-87 MG [1],1.499
same,fold change (FC),U-87 MG [2],2.317
same,log2FC,[3],0.599
same,log2FC,[4],-0.96
same,log2FC,[5],1.06
same,log2FC,[6],-0.813
same,log2FC,[7],1.23
same,log2FC,[8],0.695
same,fold change (FC),U-87 MG [9],1.708
same,IC50,LN-229 [10],87 µM
same,log2FC,[11],0.723
same,Activity,U-87 MG [12],68.7%
same,log2FC,[13],-0.716
same,log2FC,U-87 MG [14],1.583
same,Activity,U-87 MG [15],Active
same,log2FC,U-87 MG [16],0.8843
same,log2FC,[17],-1.05
same,fold change (FC),U-87 MG [18],2.408
same,log2FC,[19],0.685
same,log2FC,U-87 MG [20],0.9994
same,Activity,LN-229 [21],Active
same,fold change (FC),U-87 MG [22],-1.195
same,fold change (FC),U-87 MG [23],1.949
same,log2FC,U-87 MG [24],-3.437
same,log2FC,U-87 MG [25],-1.369
same,log2FC,U-87 MG [26],2.467
